Columns and labels:
Mus musculus [1] = assay: Toxicity in mice after 9-11 days at a dose of 2 mg/kg/day; value is 10/8.5; type: functional
Mus musculus [2] = organism: Mus musculus; assay: Percentage increase in life span after 9-24 days; type: functional
Procedure, shortened: (§1)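 Male B6D2F1J mice (20–25 g), randomized after i.p. inoculation with 10^5 L1210 ascitic leukemia cells on day 0. Drug in water, pH 7.5–8.0, given i.p. on a q2d×5, qd×9 (from day 1) or b.i.d.×10 schedule; 5 mice per group. %ILS = [(T/C) − 1]100 from median survival days of treated versus control mice. Range is survival days.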

Mus musculus [3] = organism: Mus musculus; assay: Percentage increase in life span after 9-11 days; type: functional; procedure, shortened: as §1
Mus musculus [4] = organism: Mus musculus; assay: Percentage increase in life span after 12-22 days; type: functional; procedure, shortened: as §1
Mus musculus [5] = organism: Mus musculus; assay: Percentage increase in life span after 10-24 days; type: functional; procedure, shortened: as §1
Mus musculus [6] = assay: Weight change on day 7 in L1210 Lymphoid Leukemia in mice at a dose of 9 mg/kg/day (b.i.d. x10); type: functional
Procedure, shortened: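 L1210 ascitic leukemia was implanted i.p. (10⁵ cells, day 0) in male B6D2F1J mice of 20–25 g, 5 per group. Dosing was b.i.d.×10, except that on days 5 and 6 a single double-dose injection was given. The % weight change was recorded at day 7.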

Mus musculus [7] = assay: Weight change on day 7 in L1210 Lymphoid Leukemia in mice at a dose of 20 mg/kg/day (qdx9); type: functional
Procedure, shortened: (§2)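 Male B6D2F₁J mice (20–25 g) bearing ip L1210 ascites (10⁵ cells, day 0) were used, 5 per group. Drug was given ip in water at pH 7.5–8.0 from day 1 on q2d×5, qd×9 or b.i.d.×10 schedules. Animals were weighed after 7 days and percent weight change recorded.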

Mus musculus [8] = organism: Mus musculus; assay: Percentage increase in life span after 17-19 days; type: functional; procedure, shortened: as §1
L1210 = assay: cytotoxicity against L1210 cells; type: functional; conditions: Mus musculus, read-out: ID50 (the source's name)
Mus musculus [9] = organism: Mus musculus; assay: Percentage increase in life span after 12-16 days; type: functional; procedure, shortened: as §1
Mus musculus [10] = assay: Toxicity in mice after 9-24 days at a dose of 12 mg/kg/day; value is 18/9; type: functional
Mus musculus [11] = assay: Toxicity in mice after 12-20 days at a dose of 20 mg/kg/day; value is 13/9; type: functional
Mus musculus [12] = assay: Toxicity in mice after 10-24 days at a dose of 15 mg/kg/day; value is 21/9; type: functional
[13] = test system: Carboxypeptidase G1 (Pseudomonas); assay: Tested for substrate activity of compound for Carboxypeptidase G1
Mus musculus [14] = assay: Weight change on day 7 in L1210 Lymphoid Leukemia in mice at a dose of 4 mg/kg/day (qdx9); type: functional
Procedure, shortened: (§3)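 Male B6D2F1J mice (20–25 g) were inoculated i.p. with 10⁵ L1210 ascites cells on day 0 and randomized into groups of 5. Drug in water at pH 7.5–8.0 was given i.p. daily for 9 days (qd×9) from day 1. Animals were weighed after 7 days, and the % body-weight change was recorded under a standard NCI protocol.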

Mus musculus [15] = assay: Toxicity in mice after 12-22 days at a dose of 60 mg/kg/day; value is 21/9; type: functional
Mus musculus [16] = assay: Toxicity in mice after 16-18 days at a dose of 9 mg/kg/day; value is 17/9; type: functional
Mus musculus [17] = organism: Mus musculus; assay: Percentage increase in life span after 16-18 days; type: functional; procedure, shortened: as §1
Mus musculus [18] = organism: Mus musculus; assay: (§4) Percentage increase in life span after 12-20 days; type: functional; procedure, shortened: as §1
[19] = target: T1, Dihydrofolate reductase (Mus musculus) (UniProt P00375)
T1 sequence (whole entry): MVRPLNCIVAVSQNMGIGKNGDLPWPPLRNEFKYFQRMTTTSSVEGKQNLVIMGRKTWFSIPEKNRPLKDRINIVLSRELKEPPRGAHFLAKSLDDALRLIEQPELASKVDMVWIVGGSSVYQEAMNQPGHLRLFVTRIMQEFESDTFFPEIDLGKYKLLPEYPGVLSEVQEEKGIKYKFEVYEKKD

[20] = Tested for substrate activity of compound for Carboxypeptidase G1; design: species or system Mus musculus
Procedure, shortened: (§5)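 Cleavage by carboxypeptidase G₁ was followed as the A320 change on release of the pteroate. Conditions were 37 °C in 0.05 M potassium phosphate, pH 6.7, with 100 μM ZnSO₄. Enzyme was diluted in 1% BSA to give ΔA320 of 0.02–0.2/min. Km and Vmax came from Lineweaver-Burk plots. Ki came from competitive runs varying analogue against fixed MTX, or vice versa.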

Mus musculus [21] = assay: Weight change on day 7 in L1210 Lymphoid Leukemia in mice at a dose of 15 mg/kg/day (b.i.d. x10); type: functional; procedure, shortened: as §2
[22] = Tested for substrate activity of compound for Carboxypeptidase G1 (exp 2); procedure, shortened: as §5
Mus musculus [23] = assay: Weight change on day 7 in L1210 Lymphoid Leukemia in mice at a dose of 12 mg/kg/day (b.i.d. x10); type: functional; procedure, shortened: as §2
[24] = target: T1, Dihydrofolate reductase (Mus musculus); assay: Binding affinity to Dihydrofolate reductase of L1210 cell line using [H]MTX as radioligand; type: cell-based
Procedure, shortened: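 Competitive [³H]MTX binding to dihydrofolate reductase from L1210 leukemia. Ascites cells from tumor-bearing mice were washed and lysed before use. The assay ran at 37 °C in 0.1 M potassium phosphate, pH 6.8. ID₅₀ was read as inhibition of radioligand binding, with MTX included in each experiment.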

Mus musculus [25] = assay: Weight change on day 7 in L1210 Lymphoid Leukemia in mice at a dose of 2 mg/kg/day (qdx9); type: functional; procedure, shortened: as §2
[26] = target: T1, Dihydrofolate reductase (Mus musculus); assay: Binding affinity to Dihydrofolate reductase of L1210/R71 using spectrophotometric assay
Procedure, shortened: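 The enzyme was isolated from MTX-resistant L1210/R71 cultured cells and purified on MTX-agarose. The assay measured ΔA340 at 22 °C in 0.1 M Tris, pH 7.0, with 62 nM enzyme. Enzyme was preincubated 2 min with inhibitor and NADPH, and dihydrofolate was then added to start the reaction. ID₅₀ determined.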

Mus musculus [27] = assay: Weight change on day 7 in L1210 Lymphoid Leukemia in mice at a dose of 8 mg/kg/day (qdx9); type: functional; procedure, shortened: as §3
Mus musculus [28] = organism: Mus musculus; assay: Percentage increase in life span after 8-17 days; type: functional; procedure, shortened: as §1
Mus musculus [29] = assay: Toxicity in mice after 12-16 days at a dose of 20 mg/kg/day; value is 14/9; type: functional
Mus musculus [30] = assay: Toxicity in mice after 8-17 days at a dose of 4 mg/kg/day; value is 11/8.5; type: functional
Mus musculus [31] = organism: Mus musculus; assay: as §4; type: functional; procedure, shortened: as §1; remark: listed apart in the source
Mus musculus [32] = assay: Toxicity in mice after 12-19 days at a dose of 8 mg/kg/day; value is 12/8.5; type: functional
Mus musculus [33] = assay: Toxicity in mice after 17-19 days at a dose of 40 mg/kg/day; value is 18/9; type: functional
[34] = target: Dihydrofolate reductase (Lactobacillus casei) (UniProt P00381); conditions: Lacticaseibacillus casei
Chain of Dihydrofolate reductase (Lactobacillus casei) (P00381 whole entry): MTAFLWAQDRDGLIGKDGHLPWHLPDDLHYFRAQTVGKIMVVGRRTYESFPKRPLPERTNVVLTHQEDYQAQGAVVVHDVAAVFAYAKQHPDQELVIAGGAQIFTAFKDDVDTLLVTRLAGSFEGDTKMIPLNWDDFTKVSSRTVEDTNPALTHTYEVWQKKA

Mus musculus [35] = assay: Weight change on day 7 in L1210 Lymphoid Leukemia in mice at a dose of 60 mg/kg/day (qdx9); type: functional; procedure, shortened: as §3
Mus musculus [36] = assay: Weight change on day 7 in L1210 Lymphoid Leukemia in mice at a dose of 40 mg/kg/day (qdx9); type: functional; procedure, shortened: as §3
Mus musculus [37] = organism: Mus musculus; assay: Percentage increase in life span after 12-19 days; type: functional; procedure, shortened: as §1
Mus musculus [38] = assay: Toxicity in mice after 12-20 days at a dose of 40 mg/kg/day; value is 14/9; type: functional
[39] = target: Dihydrofolate reductase (Lactobacillus casei) (UniProt P00381); conditions: Lacticaseibacillus casei; remark: listed apart in the source

CN(Cc1cnc2nc(N)nc(N)c2n1)c1ccc(C(=O)NC(CCCC(=O)O)C(=O)O)cc1 (stereo unspecified)
T/C (Mus musculus [1]): 10
ILS (Mus musculus [2]): 100%
ILS (Mus musculus [3]): 18%
ILS (Mus musculus [4]): 133%
ILS (Mus musculus [5]): 133%
Weight change (Mus musculus [6]): -3%
Weight change (Mus musculus [7]): 7%
ILS (Mus musculus [8]): 100%
IC50 (L1210): 30 nM
ILS (Mus musculus [9]): 56%
T/C (Mus musculus [10]): 18
T/C (Mus musculus [11]): 13
T/C (Mus musculus [12]): 21
Km [13]: 196 µM
Vmax [13]: 0.124 min⁻¹
Weight change (Mus musculus [14]): 7%
T/C (Mus musculus [15]): 21
T/C (Mus musculus [16]): 17
ILS (Mus musculus [17]): 89%
ILS (Mus musculus [18]): 55%
ID50 [19]: 6.7 nM
Ki [20]: 2770 nM
Weight change (Mus musculus [21]): -7%
Ki [22]: 3220 nM
Weight change (Mus musculus [23]): -3%
ID50 [24]: 1.4 nM
Weight change (Mus musculus [25]): 10%
ID50 [26]: 39 nM
Weight change (Mus musculus [27]): 2%
ILS (Mus musculus [28]): 29%
T/C (Mus musculus [29]): 14
T/C (Mus musculus [30]): 11
ILS (Mus musculus [31]): 44%
T/C (Mus musculus [32]): 12
T/C (Mus musculus [33]): 18
ID50 [34]: 6.9 nM
Weight change (Mus musculus [35]): -6%
Weight change (Mus musculus [36]): 2%
ILS (Mus musculus [37]): 41%
T/C (Mus musculus [38]): 14
ID50 [39]: 12 nM

From ChEMBL document CHEMBL1122411 (J Med Chem, 1983)
